Source: ChEMBL document CHEMBL5149983, “Scaffold-Hopping Strategy on a Series of Proteasome Inhibitors Led to a Preclinical Candidate for the Treatment of Visceral Leishmaniasis” (J Med Chem, 2021)
≈ marks a conversion by molar mass, not a printed value. Calls of active or inactive are those of the source.

How the values were obtained:
[1] = Intrinsic clearance in mouse liver microsomes; type: ADME, Microsome
[2] = Cytotoxicity against human THP-1 cells; type: toxicity, cell-based
[3] = Solubility of the compound in FaSSIF at pH 6.5 measured after 4 hrs by HPLC-UV analysis; type: physicochemical; conditions: for solubility at 4 h: FaSSIF, pH 6.5
[4] = Kinetic aqueous solubility of the compound by CLND method; type: physicochemical; conditions: buffer; read-out: Kinetic_solubility
[5] = Inhibition of chymotrypsin activity of proteasome beta5 subunit in Leishmania donovani amastigotes infected in human THP-1 cells incubated for 96 hrs by INMAC assay; conditions: THP-1, 96 h, read-out: pEC50 (converted)
[6] = Genotoxicity against Salmonella typhimurium by Ames test; type: toxicity; conditions: salmonella enterica subsp. enterica serovar typhimurium
[7] = Metabolic stability of the compound in mouse plasma assessed as parent compound remaining measured after 3 hrs; type: ADME, cell-free; conditions: read-out: Stability
[8] = Time during which drug concentration exceeds EC90 for inhibition of chymotrypsin activity of proteasome beta5 subunit in Leishmania donovani amastigotes infected in human THP-1 cells in NMRI mouse blood at 10 mg/kg, po by UPLC-MS/MS analysis; type: organism-based; conditions: in vivo
Summary of the method: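 Mice received a single 10 mg/kg oral dose, with a separate 3 mg/kg iv arm in the same PK study. Blood levels were followed over time, and time above the EC90 threshold was taken from the oral blood profile.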

[9] = test system: THP-1; conditions: Leishmania donovani, time 96.0 hrs
[10] = Metabolic stability of the compound in human plasma assessed as parent compound remaining measured after 3 hrs; type: ADME, cell-free; conditions: read-out: Stability
[11] = Time during which drug concentration exceeds EC90 for inhibition of chymotrypsin activity of proteasome beta5 subunit in Leishmania donovani amastigotes infected in human THP-1 cells in NMRI mouse blood at 50 mg/kg, po by UPLC-MS/MS analysis; type: organism-based; conditions: in vivo
Summary of the method: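 Not measured directly. Time above EC90 at 50 mg/kg po was projected from the 10 mg/kg oral mouse blood profile, assuming exposure rises linearly with dose.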

[12] = test system: Leishmania donovani; experiment: Antileishmanial activity against amastigote stage of Leishmania donovani MHOM/ET/67/HU3 infected in po dosed BALB/c mouse assessed as reduction in parasitemia administered twice a day for 10 days; type: functional; conditions: MHOM/ET/67/HU3, 240 h, time 10 day
[13] = test system: Leishmania donovani; experiment: Antileishmanial activity against amastigote stage of Leishmania donovani MHOM/ET/67/HU3 infected in BALB/c mouse assessed as reduction in parasitemia at 25 mg/kg, po bid for 10 days; type: functional, organism-based; conditions: time 10.0 day

Row | SMILES | CLH [1] [mL/min/g] | EC50 [2] [µM] | other results
1 | O=C(Nc1cc(-c2cn3cc(N4CCOCC4)cnc3n2)ncn1)N1CCCC1 | < 0.5 | > 50.1 | –
2 | O=C(Nc1cccc(-c2cc3cc(N4CCOCC4)nnc3o2)c1)N1CCCC1 | – | > 50.1 | –
3 | O=C(Nc1cccc(-c2nc3ccccc3o2)c1)c1ccco1 | – | > 50.1 | Activity [6]: Toxic
4 | O=C(Nc1cccc(-c2nc3ncccc3o2)c1)c1ccco1 | 24 | > 50.1 | EC50 [5]: 6.31 µM
5 | O=C(Nc1cccc(-c2cc3cc(-c4ccccc4)cnc3[nH]2)c1)N1CCCC1 | – | > 50.1 | –
6 | Cn1c(-c2cc(NC(=O)N3CCCC3)ccc2F)cc2cc(N3CCOCC3)cnc21 | – | > 50.1 | –
7 | O=C(Nc1ccc(F)c(-c2ccn3c(N4CCOCC4)cnc3n2)c1)N1CCCC1 [GSK-3494245] | 0.8 | ≥ 63.1 | solubility at 4 h [3]: 440 µM (≈ 181 µg/mL); ED90 [12]: 16 mg/kg; ED99 [12]: 30 mg/kg; Activity [13]: Active; Activity [6]: Non-Toxic; EC50 [5]: 1.58 µM
8 | CC(=O)N1CCN(c2cnc3nc(-c4cc(NC(=O)N5CCCC5)ccc4F)ccn23)CC1 | – | > 50.1 | –
9 | O=C(Nc1ccc(F)c(-c2cn3nc(N4CCOCC4)cnc3n2)c1)N1CCCC1 | – | – | solubility at 4 h [3]: 32 µM (≈ 13.2 µg/mL); Activity [6]: Toxic
10 | O=C(Nc1ccc(F)c(-c2cn3ncc(N4CCOCC4)cc3n2)c1)N1CCCC1 | – | > 50.1 | –
11 | O=C(Nc1ccc(F)c(-c2cc3nc(N4CCOCC4)cnc3[nH]2)c1)N1CCCC1 | – | > 50.1 | –
12 | O=C1CN(c2cnc3nc(-c4cc(NC(=O)N5CCCC5)ccc4F)ccn23)CCN1 | – | > 50.1 | –
13 | O=C(Nc1cccc(-c2cc3ncc(-c4ccccc4)cn3n2)c1)N1CCCC1 | – | > 50.1 | –

Continued, in another order:

Row | CLH [1] [mL/min/g] | SMILES | EC50 [2] [µM] | other results
14 | 1.8 | C[C@@H]1CN(c2cnc3nc(-c4cc(NC(=O)N5CCCC5)ccc4F)ccn23)CCO1 | – | solubility at 4 h [3]: 1580 µM (≈ 670 µg/mL); solubility kinetic [4]: 345 µM (≈ 146 µg/mL); EC50 [5]: 1 µM
15 | 0.7 | O=C(Nc1ccc(F)c(-c2nc3cc(N4CCOCC4)cnn3n2)c1)N1CCCC1 | > 50.1 | solubility at 4 h [3]: 182 µM (≈ 74.9 µg/mL); EC50 [5]: 0.794 µM
16 | < 0.5 | O=C(Nc1cnnc(-c2cn3cc(N4CCOCC4)cnc3n2)c1)N1CCCC1 | > 50.1 | –
17 | 2.7 | C[C@H]1CN(c2cnc3nc(-c4cc(NC(=O)N5CCCC5)ccc4F)ccn23)CCO1 | – | solubility at 4 h [3]: 1320 µM (≈ 561 µg/mL); solubility kinetic [4]: ≥ 362 µM; EC50 [5]: 1.26 µM
18 | < 0.5 | O=C(Nc1nccc(-c2cn3cc(N4CCOCC4)cnc3n2)n1)N1CCCC1 | > 50.1 | solubility ([3]; simulated gi fluid, pH 6.5, 4 h): > 2500 µM
19 | < 0.5 | O=C(Nc1ccc(F)c(-c2cn3cc(N4CCOCC4)cnc3n2)c1)N1CCCC1 | > 50.1 | solubility at 4 h [3]: 15 µM (≈ 6.16 µg/mL); remaining at 3 h [7]: 100%; Activity [6]: Toxic; T>EC90 [8]: 2 h; pEC90 [9]: 5.7; remaining at 3 h [10]: 100%; T>EC90 [11]: > 6 h; EC50 [5]: 0.631 µM
20 | < 0.5 | O=C(Nc1cccc(-c2cn3cc(N4CCOCC4)cnc3n2)n1)N1CCCC1 | > 50.1 | –
21 | < 0.5 | O=C(Nc1ccc(F)c(-c2nc3ncc(N4CCOCC4)cn3n2)c1)N1CCCC1 | – | –
22 | < 0.5 | COc1ccc(NC(=O)N2CCCC2)cc1-c1cn2cc(N3CCOCC3)cnc2n1 | > 50.1 | –
23 | 3.3 | O=C(Nc1ccc(F)c(-c2cnn3c(-c4ccccc4)cnc3n2)c1)N1CCCC1 | > 50.1 | solubility at 4 h [3]: 3 µM (≈ 1.21 µg/mL); EC50 [5]: 1.26 µM
24 | < 0.5 | O=C(Nc1cncc(-c2cn3cc(N4CCOCC4)cnc3n2)n1)N1CCCC1 | > 50.1 | –
25 | < 0.5 | O=C(Nc1ccc(F)c(-c2ccn3c(N4CCNCC4)cnc3n2)c1)N1CCCC1 | > 50.1 | –
